# The source made the active and inactive calls. No cut-off for these calls is given here.
# Assays:
# [1] = test system: K562; experiment: Cytotoxicity against human K562 cells after 48 hrs by MTT assay; assay type: functional; details: K562, 48 h, read-out: LC50 (the source's name)
# Procedure, shortened: (§1)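 Values reported as LC50 (μM), with doxorubicin as the positive control; the rest of the method follows the cited literature protocol.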
# [2] = test system: A549; experiment: Cytotoxicity against human A549 cells after 48 hrs by MTT assay; assay type: functional; details: A549, 48 h; procedure, shortened: as §1
# [3] = test system: Hepa-1c1c7; experiment: Induction of quinone reductase in mouse Hepa-1c1c7 cells at 2 uM after 24 hrs by MTT assay relative to control; assay type: cell-based
# [4] = test system: Staphylococcus aureus; experiment: Antimicrobial activity against Staphylococcus aureus ATCC 6538p after 24 hrs by two-fold broth dilution assay; assay type: functional
# [5] = test system: Trichophyton rubrum; experiment: Antimicrobial activity against Trichophyton rubrum IFO 9185 after 48 to 72 hrs by two-fold broth dilution assay; assay type: functional
# [6] = test system: Trichophyton mentagrophytes; experiment: Antimicrobial activity against Trichophyton mentagrophytes IFO 40996 after 48 to 72 hrs by two-fold broth dilution assay; assay type: functional
# [7] = test system: Aspergillus fumigatus; experiment: Antimicrobial activity against Aspergillus fumigatus HIC 6094 after 48 to 72 hrs by two-fold broth dilution assay; assay type: functional
# [8] = test system: Proteus vulgaris; experiment: Antimicrobial activity against Proteus vulgaris ATCC 3851 after 24 hrs by two-fold broth dilution assay; assay type: functional; details: ATCC 3851, 24 h
# [9] = test system: Hepa-1c1c7; experiment: Induction of quinone reductase in mouse Hepa-1c1c7 cells at 40 uM after 24 hrs by MTT assay relative to control; assay type: cell-based
# Procedure, shortened: (§2)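 QR induction measured in murine Hepa 1c1c7 hepatoma cells. Test concentrations ranged 5−40 μM. Blank control was 0.1% DMSO, and β-NF at 2 μM served as the positive control. Induction is expressed as fold over the blank control.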
# [10] = test system: Bacillus spizizenii; experiment: Antimicrobial activity against Bacillus subtilis ATCC 6633 after 24 hrs by two-fold broth dilution assay; assay type: functional; details: ATCC 6633, 24 h
# [11] = test system: Escherichia coli; experiment: Antimicrobial activity against Escherichia coli ATCC 35270 after 24 hrs by two-fold broth dilution assay; assay type: functional; details: ATCC 35270, 24 h
# [12] = test system: Salmonella typhimurium; experiment: Antimicrobial activity against Salmonella typhimurium ATCC 14028 after 24 hrs by two-fold broth dilution assay; assay type: functional, Salmonella enterica subsp. enterica serovar Typhimurium; details: Salmonella enterica, ATCC 14028, 24 h
# [13] = test system: Candida albicans; experiment: Antimicrobial activity against Candida albicans ATCC 10231 after 48 to 72 hrs by two-fold broth dilution assay; assay type: functional
# [14] = test system: Micrococcus luteus; experiment: Antimicrobial activity against Micrococcus luteus IFO 12708 after 24 hrs by two-fold broth dilution assay; assay type: functional; details: IFO 12708, 24 h
# [15] = test system: Hepa-1c1c7; experiment: Induction of quinone reductase in mouse Hepa-1c1c7 cells after 24 hrs by MTT assay; assay type: cell-based; procedure, shortened: as §2
# [16] = read-out: LC50 (the source's name)
Structure (SMILES),CC50 [1] [µM],CC50 ([2]; read-out: LD50 (the source's name)) [µM],Activity [3],MIC [4] [mg/L],MIC [5] [mg/L],MIC [6] [mg/L],MIC [7] [mg/L],MIC [8] [mg/L],Activity [9],"CC50 [2, 16] [µM]",MIC [10] [mg/L],MIC [11] [mg/L],MIC [12] [mg/L],MIC [13] [mg/L],MIC [14] [mg/L],Ratio [9],Activity [15]
COc1cccc2c1C(=O)c1c(O)c3c(c(O)c1C2=O)C[C@@](O)(C(=O)CO)C[C@@H]3O[C@H]1C[C@H](N)[C@H](O)[C@H](C)O1 [DOXORUBICIN],0.99,1.2,–,–,–,–,–,–,–,–,–,–,–,–,–,–,–
O=c1cc(-c2ccccc2)oc2ccc3ccccc3c12,–,–,Active,–,–,–,–,–,–,–,–,–,–,–,–,–,–
Cc1cc(=O)c2c(o1)O[C@@]1(C)[C@@H](CC[C@H]3C(C)(C)[C@@H](O)CC[C@@]31C)C2,28,–,–,> 100,> 100,> 100,> 100,> 100,inactive,15,> 100,> 100,> 100,> 100,> 100,–,–
Cc1cc(=O)c2c(o1)O[C@@]1(C)[C@@H](CC[C@H]3C(C)(C)C(=O)CC[C@@]31C)C2,50,–,–,> 100,> 100,> 100,> 100,> 100,–,17,> 100,> 100,> 100,> 100,> 100,1.9,Dose-dependent effect
